Reference: ChEMBL document CHEMBL1131166, “Bisphenols that stimulate cells to release alkali metal cations: a structure-activity study” (1998)

Assays:
Format in all cases: functional, Cercopithecidae
COS-7 [1] = experiment: (§1) Fraction of total radioactivity [86Rb] remaining with the compound at a concentration of 10 uM in COS-7 cells
Procedure, shortened: (§2)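 COS-7 cells grown in DMEM + 10% FCS to 85–98% confluence, loaded ~4 μCi 86RbCl in BSS (HEPES, pH 7.2) 90 min at 37 °C, washed thrice ice-cold BSS, reincubated 37 °C with medium replaced every 10 min; compound (DMSO stock diluted ≥5000-fold in BSS) present 40 min from 20 min. Cell-retained 86Rb at 60 min as fraction of initial total (cells + media); mean ± SD, three experiments.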

COS-7 [2] = experiment: Fraction of total radioactivity [86Rb] remaining with the compound at a concentration of 1 uM in COS-7 cells; procedure, shortened: as §2
COS-7 [3] = experiment: Fraction of total radioactivity [86Rb] remaining with the compound at a concentration of 0 uM in COS-7 cells; procedure, shortened: as §2
COS-7 [4] = experiment: Fraction of total radioactivity [86Rb] remaining with the compound at a concentration of 0.01 uM in COS-7 cells; procedure, shortened: as §2
COS-7 [5] = experiment: Fraction of total radioactivity [86Rb] remaining with the compound at a concentration of 0.1 uM in COS-7 cells and value; procedure, shortened: as §2
COS-7 [6] = experiment: Fraction of total radioactivity [86Rb] remaining with the compound at a concentration of 0.1 uM in COS-7 cells
Procedure, shortened: (§3)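 COS-7 cells grown in DMEM with 10% FCS at 37 °C under 5% CO2 until 85–98% confluent. Loaded with about 4 μCi ⁸⁶RbCl in HEPES BSS (pH 7.2) for 90 min at 37 °C, then washed in ice-cold BSS. Reincubated at 37 °C with medium changed every 10 min; compound in BSS (DMSO ≥5000-fold diluted) given for the last 40 min. Read-out is the cell-retained fraction of total ⁸⁶Rb at 60 min by scintillation counting, mean ± SD of three experiments.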

COS-7 [7] = experiment: as §1; procedure, shortened: as §3; remark: listed apart in the source

Nc1ccc(C2(c3ccc(N)cc3)c3ccccc3-c3ccccc32)cc1
Fraction of accumulated 86Rb remaining. (COS-7 [1]): 0.419

Oc1ccc2ccccc2c1-c1c(O)ccc2ccccc12
Fraction of accumulated 86Rb remaining. (COS-7 [1]): 0.565

Oc1ccc(C2(c3ccc(O)cc3)c3ccccc3-c3ccccc32)cc1
Fraction of accumulated 86Rb remaining. (COS-7 [2]): 0.006 | Fraction of accumulated 86Rb remaining. (COS-7 [3]): 0.556 | Fraction of accumulated 86Rb remaining. (COS-7 [1]): 0.003 | Fraction of accumulated 86Rb remaining. (COS-7 [4]): 0.532 | Fraction of accumulated 86Rb remaining. (COS-7 [5]): 0.147

OCCOc1ccc(C2(c3ccc(OCCO)cc3)c3ccccc3-c3ccccc32)cc1
Fraction of accumulated 86Rb remaining. (COS-7 [1]): 0.486

O=C1OC(c2ccc(O)cc2)(c2ccc(O)cc2)c2ccccc21 [PHENOLPHTHALEIN]
Fraction of accumulated 86Rb remaining. (COS-7 [2]): 0.234 | Fraction of accumulated 86Rb remaining. (COS-7 [6]): 0.472 | Fraction of accumulated 86Rb remaining. (COS-7 [3]): 0.503 | Fraction of accumulated 86Rb remaining. (COS-7 [1]): 0.091 | Fraction of accumulated 86Rb remaining. (COS-7 [4]): 0.461

Oc1ccc(Cc2ccc(O)cc2)cc1
Fraction of accumulated 86Rb remaining. (COS-7 [1]): 0.581

Oc1ccc(-c2ccc(O)cc2)cc1
Fraction of accumulated 86Rb remaining. (COS-7 [7]): 0.604
